Results as given in ChEMBL document CHEMBL2439990, “Serendipity in drug-discovery: a new series of 2-(benzyloxy)benzamides as TRPM8 antagonists” (Bioorg Med Chem Lett, 2013).

What was measured:
[1] = molecular target: Transient receptor potential cation channel subfamily M member 8 (Homo sapiens, UniProt Q7Z2W7); test: Inhibition of human TRPM8 (unknown origin) expressed in HEK293 cells assessed as inhibition of WS12-induced Ca2+ elevation by FLIPR assay; type: cell-based
How it was run: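 IC50 values plus modified Kb values computed from the geometric mean of agonist EC50 and slope. At least three independent experiments.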

[2] = Lipophilicity, log D of the compound at pH 7.4; type: physicochemical; details: buffer
[3] = Apparent intrinsic clearance in human liver microsomes; type: ADME, Microsome; details: read-out: CLH(app)
Rattus norvegicus = species on record: Rattus norvegicus; test: Inhibition of rat calcium channel L-site diltiazem binding site at 10 uM
[4] = Half life in DMSO/aqueous buffer assessed as N-(2-(4-(benzyloxy)-3-methoxybenzylamino)ethyl)thiophene-2-carboxamide formation; type: physicochemical

Compound	Kb [1]	IC50 [1]	other results
CCN(C(=O)c1ccccc1OCc1cccc(Cl)c1)C1CCCC(N)C1 (racemic)	96.6 nM	96.9 nM	–
CCN(C(=O)c1ccccc1COc1ccccc1)[C@@H]1CCC[C@H](N)C1 (racemic)	280 nM	–	–
CCN(C(=O)c1ccccc1Cc1ccccc1)[C@@H]1CCC[C@H](N)C1 (racemic)	> 2000 nM	–	–
CCN(C(=O)c1ccccc1OCC(C)C)[C@@H]1CCC[C@H](N)C1 (racemic)	> 2000 nM	–	–
CCN(C(=O)c1ccncc1OCc1ccccc1)[C@@H]1CCC[C@H](N)C1 (racemic)	> 2000 nM	–	–
CCN(C(=O)c1cccnc1OCc1ccccc1)[C@@H]1CCC[C@H](N)C1 (racemic)	> 2000 nM	–	–
CCN(C(=O)c1ccccc1OCc1ccccc1F)[C@H]1CCC[C@@H](N)C1	367 nM	435 nM	–
CCN(C(=O)c1cnccc1OCc1ccccc1)[C@@H]1CCC[C@H](N)C1 (racemic)	> 2000 nM	–	–
CCN(C(=O)c1ccccc1OCc1ccccc1F)[C@@H]1CCC[C@H](N)C1	17.8 nM	21.1 nM	logD [2]: 0.7; microsomal CLint [3]: < 8 µL/min/mg
CCN(C(=O)c1ccccc1OCc1ccc(Cl)cc1)[C@@H]1CCC[C@H](N)C1	16.1 nM	19.3 nM	logD [2]: 1.3; microsomal CLint [3]: < 10 µL/min/mg
CCN(C(=O)c1ccccc1OCc1ccccc1C#N)C1CCCC(N)C1 (racemic)	1250 nM	1850 nM	–
O=C1NC(c2cccc([N+](=O)[O-])c2)=CCN1c1ccccc1O [ICILLIN]	–	–	EC50 [1]: 300 nM
CCN(C(=O)c1ccccc1OCc1ccc(Cl)cc1)[C@H]1CCC[C@@H](N)C1	214 nM	254 nM	–
CCN(C(=O)c1ccccc1OCc1ccccc1C)[C@H]1CCC[C@@H](N)C1	246 nM	291 nM	–
NCCN(Cc1cccs1)C(=O)c1ccccc1OCc1ccccc1	443 nM	1240 nM	logD [2]: 1.6; microsomal CLint [3]: 149 µL/min/mg
CCN(C(=O)c1ccccc1OCc1ccccc1)[C@@H]1CCC[C@H](NC(C)=O)C1 (racemic)	> 5000 nM	–	–
CCN(C(=O)c1ccccc1OCc1ccccc1Cl)[C@H]1CCC[C@@H](N)C1	72 nM	85.4 nM	–
CCN(C(=O)c1ccccc1OCc1cccc(C#N)c1)C1CCCC(N)C1 (racemic)	491 nM	493 nM	–
CCN(C(=O)c1ccccc1OCc1ccccc1Cl)[C@@H]1CCC[C@H](N)C1	13 nM	29.9 nM	–
COc1cc(CN(CCN)C(=O)O[C@@H](C)c2ccccc2)ccc1OCc1ccccc1	7.8 nM	–	–
COc1ccc(NC(=O)[C@@H]2C[C@H](C)CC[C@H]2C(C)C)cc1 [ACOLTREMON]	–	–	EC50 [1]: 40 nM
CCN(C(=O)c1ccccc1OCc1ccccc1C)[C@@H]1CCC[C@H](N)C1	12.7 nM	15.1 nM	–
CCN(C(=O)c1ccccc1-c1ccccc1)[C@@H]1CCC[C@H](N)C1 (racemic)	> 2000 nM	–	–
CCN(C(=O)c1ccccc1OCc1ccc(C#N)cc1)C1CCCC(N)C1 (racemic)	4590 nM	6780 nM	–
COc1cc(CN(CCN)C(=O)c2cccs2)ccc1OCc1ccccc1	8.4 nM	–	t1/2 [4]: < 2 h

The next lines start with results.

Kb [1]	IC50 [1]	Compound	other results
1130 nM	–	CCN(C(=O)c1ccccc1OCc1ccccc1)[C@H]1CCC[C@@H](N)C1	–
> 5000 nM	–	CCN(C(=O)c1ccccc1OCc1ccccc1)C1CCNCC1	–
2250 nM	2010 nM	N[C@H]1CCC[C@@H](N(C(=O)c2ccccc2OCc2ccccc2)C2CC2)C1 (racemic)	–
> 10000 nM	–	O=C(c1ccccc1OCc1ccccc1)N1C[C@H]2CNC[C@H]2C1	–
665 nM	593 nM	N[C@H]1CCC[C@@H](N(CC2CC2)C(=O)c2ccccc2OCc2ccccc2)C1 (racemic)	–
2600 nM	–	CCN(C(=O)c1ccccc1OCc1ccccc1)[C@@H]1CC[C@@H](N)C1 (racemic)	–
5130 nM	8780 nM	CC(C)N(C(=O)c1ccccc1OCc1ccccc1)[C@@H]1CCC[C@H](N)C1 (racemic)	–
> 5000 nM	–	CCN(C(=O)c1ccccc1OCc1ccccc1)[C@@H]1CC[C@H](N)C1 (racemic)	–
1400 nM	–	CCN(C(=O)c1ccccc1OCc1ccccc1)[C@@H]1CCC[C@@H](N)C1 (racemic)	–
1430 nM	1230 nM	CCCN(C(=O)c1ccccc1OCc1ccccc1)[C@@H]1CCC[C@H](N)C1 (racemic)	–
794 nM	1360 nM	N[C@H]1CCC[C@@H](N(C(=O)c2ccccc2OCc2ccccc2)C2CCC2)C1 (racemic)	–
56.3 nM	76.2 nM	CCN(C(=O)c1ccccc1OCc1ccccc1)[C@@H]1CCC[C@H](N)C1	logD [2]: 0.6; inhibition (Rattus norvegicus): 61%; microsomal CLint [3]: < 8 µL/min/mg
3670 nM	3150 nM	CN(C(=O)c1ccccc1OCc1ccccc1)[C@@H]1CCC[C@H](N)C1 (racemic)	–
> 5000 nM	–	CCN(C(=O)c1ccccc1OCc1ccccc1)C1CCNC1 (configuration not stated)	–
1560 nM	1400 nM	CCCCN(C(=O)c1ccccc1OCc1ccccc1)[C@@H]1CCC[C@H](N)C1 (racemic)	–
4860 nM	–	CCN(C(=O)c1ccccc1OCc1ccccc1)C1CCCNC1 (configuration not stated)	–
> 10000 nM	–	NN1CCN(C(=O)c2ccccc2OCc2ccccc2)CC1	–
> 10000 nM	–	CN(C(=O)c1ccccc1OCc1ccccc1)[C@@H]1CCNC1	–
< 100 nM	–	CCN(C(=O)c1ccccc1OCc1ccccc1)C1CCCC(N)C1 (racemic)	–
> 10000 nM	–	NC1CCN(C(=O)c2ccccc2OCc2ccccc2)C1 (configuration not stated)	–
> 10000 nM	–	O=C(c1ccccc1OCc1ccccc1)N1CCNCC1	–
